Measured values as given in article PMC10108379 (RSC Advances, 2023).

Key:
[1] = Stability of the three components in rat plasma; format: in vitro ADME; conditions: for Stability, RE: n = 6
In short: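 Blank rat plasma spiked with each analyte at low, medium and high QC levels, then subjected to repeated freeze–thaw cycles. Samples were thawed to room temperature and precipitated with cold methanol containing puerarin as internal standard, then vortexed 3 min and centrifuged at 12 000 rpm for 15 min. Analysis was by UPLC-MS/MS on an HSS T3 column at 30 °C (0.1% formic acid water/acetonitrile gradient). Acceptance limit: within 15%.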

[2] = Pharmacokinetics in rat plasma after oral administration of AR and SAR extracts; format: in vivo, Sprague-Dawley (SD) rats
[3] = tested on: HepG-2 cells; conditions: previous PD experiments of the group; cited from earlier work
[4] = freeze–thaw cycles, high QC (200 / 300 / 250 μg mL^−1)
[5] = −20 °C for 30 days, high QC (200 / 300 / 250 μg mL^−1)
[6] = rat plasma, oral AR extract 5 mL kg^−1, n = 6

Structure (SMILES): O=c1c2cc(O)c(O)cc2oc2cc(O)c([C@@H]3O[C@H](CO)[C@@H](O)[C@H](O)[C@H]3O)c(O)c12 [Mangiferin, mangiferin]
- Stability, RE [1, 4]: 10.2%
- Stability, RE [1, 5]: 2.3%
- increase of AUC after administration of the SAR extract ([2]; SAR group compared to AR group, rats, oral): 22.3%
- T max [2, 6]: 5.76 ± 0.52 h
- t 1/2 [2, 6]: 3.01 ± 0.36 h
- glucose consumption of HepG-2 cells [3]: improved the glucose consumption

Structure (SMILES): C[C@H]1CC[C@@]2(OC1)O[C@H]1C[C@H]3[C@@H]4CC[C@@H]5C[C@@H](O[C@@H]6O[C@H](CO)[C@H](O)[C@H](O)[C@H]6O[C@@H]6O[C@H](CO)[C@@H](O)[C@H](O)[C@H]6O)CC[C@]5(C)[C@H]4CC[C@]3(C)[C@H]1[C@@H]2C [Timosaponin AIII, timosaponin AIII]
- relative error (RE) after each stability experiment ([1]; 4 °C 24 h, −20 °C 30 days, freeze–thaw cycles, all QC levels): ≤ 10.6%
- Stability, RE ([1]; autosampler at 4 °C for 24 h, low QC (2.0 / 3.0 / 2.5 μg mL^−1)): 1.3%
- Stability, RE [1, 4]: 3.8%
- Stability, RE ([1]; freeze–thaw cycles, low QC (2.0 / 3.0 / 2.5 μg mL^−1)): −0.1%
- Stability, RE ([1]; freeze–thaw cycles, medium QC (20.0 / 30.0 / 25.0 μg mL^−1)): 6.8%
- Stability, RE [1, 5]: 10.6%
- Stability, RE ([1]; −20 °C for 30 days, low QC (2.0 / 3.0 / 2.5 μg mL^−1)): 2.2%
- Stability, RE ([1]; −20 °C for 30 days, medium QC (20.0 / 30.0 / 25.0 μg mL^−1)): 6.3%
- C max [2, 6]: 3.67 ± 0.51 ng/mL
- glucose consumption of HepG-2 cells [3]: improved the glucose consumption
